High-throughput results from PubChem BioAssay.
Only some compounds are listed: those with a hit (about 3.7% of all), similar ones and a draw of the others.
SR-BI HDL uptake = blocks mouse SR-BI lipid uptake from DiI-HDL; Q61009; ldlA[mSR-BI] CHO cells, DiI-HDL uptake fluorescence, 3 h; hit rate 0.96% among 320,000; inhibition, % at 12.5 µM;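 active = mean replicate inhibition of at least 70% and a set share of replicates each scoring 70 or more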;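 also: 0% = median of neutral control wells and 100% = median of positive control wells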
GAA850 FXN act = frataxin GAA850 promoter activation; activation, % at 6 µM; hit rate 0.56% among 360,000; AID 540364; HEK293 lucGAA850 FXN promoter luciferase reporter, 24 h; percent of 10 µM SAHA response;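 active = activation above the average of all compounds screened plus 3 SD, cutoff fixed separately per campaign, cut at about 7.5% in these data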;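 also: 0% = DMSO wells and 100% = 10 µM SAHA wells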
SR-BI uptake up = SR-BI HDL lipid transfer activation | CHO ldlA[mSR-BI] cells, DiI-HDL uptake fluorescence, 3 h; 100 = double the neutral-control signal | hit rate 0.096% among 320,000 | AID 504775 | activation, % at 12.5 µM;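 active = mean replicate activation of at least 60% and every replicate at or above 60%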;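 also: 0% = median plate neutral-control signal and 100% = twice that signal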
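System: LDL receptor-deficient CHO ldlA cells overexpressing murine SR-BI | Timing: 3 h uptake period with compound, 37 °C | Medium: HEPES-buffered (25 mM, pH 7.4) F12 plus 0.5% BSA | Dosing: Single-point compound dose | Signal: Bottom-read fluorescence, 550/595 nm | Read-out: Retained DiI signal reflecting DiI-HDL uptake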
JMJD2C inh = inhibitors of human GASC-1 (JMJD2C) demethylase | Q9H3R0 | GST-JMJD2C(1-420) H3K9me3 demethylation, DELFIA europium | inhibition, % at 2.35 µM | hit rate 0.069% among 330,000 | AID 2099;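 active = more than half of a compound's replicate wells show inhibition beyond 50%, single wells judged on their own value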;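 also: signal counts dimethyl H3K9 product captured on neutravidin plate; 0% = median of DMSO wells and 100% = 0.3 times that DMSO median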
AHR act = activates the human aryl hydrocarbon receptor; AID 2796; activation, % at 5 µM; hit rate 2.5% among 320,000; AHR-responsive luciferase reporter cells, luminescence; P35869; in the data active = activation above about 47%;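 also: 0% = vehicle wells and 100% = reference agonist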
Target sequence (P35869 whole entry, looked up): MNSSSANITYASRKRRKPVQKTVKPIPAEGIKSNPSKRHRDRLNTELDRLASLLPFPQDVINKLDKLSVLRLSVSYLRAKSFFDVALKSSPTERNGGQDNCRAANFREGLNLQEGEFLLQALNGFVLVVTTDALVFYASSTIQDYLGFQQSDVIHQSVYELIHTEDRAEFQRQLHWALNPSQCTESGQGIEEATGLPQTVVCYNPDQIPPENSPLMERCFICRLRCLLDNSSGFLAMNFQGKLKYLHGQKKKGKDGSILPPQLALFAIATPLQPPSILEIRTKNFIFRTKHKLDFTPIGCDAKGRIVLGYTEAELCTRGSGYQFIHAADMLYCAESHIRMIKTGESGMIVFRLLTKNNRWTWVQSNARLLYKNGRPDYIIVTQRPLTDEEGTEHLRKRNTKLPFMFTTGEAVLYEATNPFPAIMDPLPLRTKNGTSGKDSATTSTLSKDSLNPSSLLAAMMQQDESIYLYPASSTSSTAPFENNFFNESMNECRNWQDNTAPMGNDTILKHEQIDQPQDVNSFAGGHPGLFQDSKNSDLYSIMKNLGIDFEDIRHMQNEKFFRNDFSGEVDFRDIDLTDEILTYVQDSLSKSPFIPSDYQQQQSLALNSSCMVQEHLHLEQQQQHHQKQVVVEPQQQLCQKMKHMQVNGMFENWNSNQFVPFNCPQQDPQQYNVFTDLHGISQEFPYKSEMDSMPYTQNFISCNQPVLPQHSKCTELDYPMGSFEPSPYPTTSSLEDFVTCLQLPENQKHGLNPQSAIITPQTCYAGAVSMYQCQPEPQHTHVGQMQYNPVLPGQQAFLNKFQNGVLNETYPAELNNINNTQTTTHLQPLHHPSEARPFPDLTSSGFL
GAA30 FXN cntr = counter-screen for GAA850 frataxin promoter activators: GAA30 promoter activation; activation, % at 6 µM; shares compounds with GAA850 FXN act; HEK293 lucGAA30 FXN promoter luciferase, 24 h; DMSO = 0%, 5 µM ipriflavone = 100%; hit rate 66% among 1,900;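 active = mean activation above the mean of solvent-only control wells plus 3 SD, cut at about 22% in these data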;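 also: counterscreen of GAA850 promoter hits where activity marks nonselective or luminescence artifacts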
GAA850 confirm = confirmation of GAA850 frataxin (FXN) promoter activators | shares compounds with GAA850 FXN act | HEK293 lucGAA850 FXN promoter luciferase reporter, 24 h; 100% = activation by SAHA | activation, % at 6 µM | hit rate 86% among 1,900;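 active = mean activation above a set limit taken from the primary screen, cut at about 8% in these data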;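 also: 0% = DMSO wells and 100% = 10 µM SAHA wells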
Numbers without * were called inactive; x = no result shown.

SMILES | SR-BI HDL uptake | GAA850 FXN act | SR-BI uptake up | JMJD2C inh | AHR act | GAA30 FXN cntr | GAA850 confirm
O=C(c1cc(COc2ccc(F)cc2Cl)on1)N1CCSCC1 | -4.0 | 10.2* | 4.0 | 10.6 | -4.6 | 109.7* | 43.9*
COc1ccc(C=CC(=O)c2ccc(OCc3ccccc3)c(OC)c2)cc1OC | x | 3.8 | x | x | x | x | x
CC(Oc1cc2oc(=O)cc(-c3ccccc3)c2cc1Cl)C(=O)NCC1CCC(C(=O)O)CC1 (stereo not given) | -5.7 | 11.2* | 5.7 | -25.2 | -0.8 | 20.4 | 8.8*
CCOC(=O)C/C(=N\Nc1ncnc2ccccc12)c1ccccc1 | x | 8.3* | x | -9.0 | 69.3* | 83.8* | 35.4*
O=C(N[C@H](Cc1ccc(Cl)cc1)C(=O)O)OCC1c2ccccc2-c2ccccc21 | -6.5 | 0.8 | 6.5 | -6.6 | 2.3 | x | x
Cc1ccc2c(CN3CCC(C)CC3)cc(=O)oc2c1 | -10.1 | 8.6* | 10.1 | -5.2 | 7.9 | 125.4* | 45.6*
CC[C@@]1(C(=O)OC)N[C@H](CN(C)C(=O)COc2ccccc2)[C@@H]2C(=O)N(Cc3ccccc3)C(=O)[C@@H]21 | 3.0 | 9.5* | -3.0 | x | -1.6 | 18.2 | 7.3
Cc1ccc(NC(=O)CSCC(=O)Nc2cc(C(F)(F)F)ccc2N2CCOCC2)cc1 | 20.1 | 11.4* | -20.1 | -0.5 | 2.0 | 25.5* | 11.0*
CCOC(=O)N1CCC(Nc2c([N+](=O)[O-])cc(C(=O)O)cc2[N+](=O)[O-])CC1 | 1.9 | -0.4 | -1.9 | -4.4 | -1.9 | x | x
COc1ccc(NC(=O)CN(c2ccccc2C)S(C)(=O)=O)c(OC)c1 | 2.3 | 1.4 | -2.3 | -7.6 | 0.6 | x | x
CC(C)C[C@@]12C(=O)N(c3cccc(Cl)c3)C(=O)N1[C@H](c1ccc(Br)cc1)[C@@H]1C(=O)N(C(C)(C)C)C(=O)[C@@H]12 | 2.8 | 15.5* | -2.8 | x | 2.1 | 33.3* | 18.3*
O=C(N/N=C/c1ccc(OC2CSC2)cc1)c1ccccc1 | 3.0 | 8.1* | -3.0 | 2.5 | 3.0 | 84.4* | 47.2*
CCN(C[C@H]1N[C@@](CC)(C(=O)OC)[C@H]2C(=O)N(Cc3ccccc3)C(=O)[C@@H]12)C(=O)Nc1ccc(OC)cc1 | 1.4 | 17.7* | -1.4 | 1.8 | 0.2 | 47.0* | 16.4*
Nc1ncnc2c1ncn2C1OC(C(=O)NC2CC2)C(O)C1O (stereo not given) | -8.1 | 9.7* | 8.1 | x | -2.3 | 25.9* | 14.9*
Cc1cc(C)cc(OCC(=O)OCC(=O)Nc2c(C)n(C)n(-c3ccccc3)c2=O)c1 | -6.7 | 0.5 | 6.7 | -8.9 | -1.4 | x | x
COc1ccc(-c2csc(C(NC(C)=O)c3cccc(F)c3)n2)cn1 (stereo not given) | x | 0.2 | x | x | x | x | x
COCCNc1nnc(SC(C)C(=O)Nc2c(C)n(C)n(-c3ccccc3)c2=O)s1 (stereo not given) | -0.9 | -0.2 | 0.9 | -4.6 | -1.9 | x | x
N#CCSc1ccc(-c2nc3ccccc3[nH]2)cn1 | -2.0 | 7.8* | 2.0 | 14.3 | 11.3 | 85.3* | 27.0*
COc1cc(/C=N/NC(=O)c2ccoc2C)cc(OC)c1OC | 9.5 | -0.3 | -9.5 | 18.5 | 36.8 | x | x
CN(C)CCCNC(=O)c1cc(C(=O)c2c(Cl)cccc2Cl)c[nH]1 | -5.3 | 0.8 | 5.3 | -4.5 | -0.1 | x | x
N#Cc1cc(Oc2cccc3cccnc23)c(-n2nnc3ccccc32)cc1C#N | 18.6 | 7.7* | -18.6 | -7.3 | 21.9 | -1.5 | 15.1*
O=C(c1cc2ccccc2oc1=O)N(c1ccc(Cl)cc1)C1C=CS(=O)(=O)C1 (stereo not given) | -19.8 | 0.9 | 19.8 | 9.2 | 4.0 | x | x
OCCNc1nc(-c2ccccc2)nc2ccccc12 | 16.2 | 2.1 | -16.2 | 3.8 | 29.8 | x | x
O=C(CO/N=C/c1ccccc1)Nc1c(F)c(F)c(F)c(F)c1F | -10.5 | 2.7 | 10.5 | -2.8 | -1.3 | x | x
O=[N+]([O-])c1cc(/C=N\O)ccc1Oc1ccc(F)cc1 | -29.7 | 9.4* | 29.7 | 13.0 | 1.4 | 51.4* | 25.2*
SMILES | SR-BI HDL uptake | GAA850 FXN act | SR-BI uptake up | JMJD2C inh | AHR act | GAA30 FXN cntr | GAA850 confirm
CCc1nc2c(OCC3CCCCC3)cccn2c1N(C)C(=O)c1ccccc1F | x | -2.6 | x | x | x | x | x
O=C(COc1ccccc1Cl)NC(=O)NC1CCCC1 | 3.0 | 8.0* | -3.0 | 21.8 | 0.2 | 111.4* | 29.6*
Oc1ccc(-c2cn3ccccc3n2)cc1O | -1.2 | 8.9* | 1.2 | 6.1 | 2.2 | 109.3* | 33.4*
COc1ccc(-c2nnsc2N2C(=O)c3ccccc3C2=O)cc1 | x | 0.8 | x | -4.5 | 0.7 | x | x
O=C(Cc1cccs1)N/N=C\c1ccc([N+](=O)[O-])s1 | 3.6 | -0.6 | -3.6 | 9.7 | 3.0 | x | x
COc1ccc(/C=N\NC(=O)c2ccccc2OC)cc1COc1c(F)c(F)c(F)c(F)c1F | -21.0 | 2.1 | 21.0 | 26.0 | 35.3 | x | x
COC(=O)c1c(-c2ccccc2)csc1NC(=O)c1ccco1 | -4.3 | 10.8* | 4.3 | 6.9 | -1.5 | 109.5* | 44.5*
O=C1C=CC(O)C2(CO)OC12 (stereo not given) | x | 11.7* | x | x | x | -1.1 | 12.2*
CCN(CC)S(=O)(=O)c1ccc(C(=O)OCCN2C(=O)c3cccc4c(N5CCOCC5)ccc(c34)C2=O)cc1 | 30.3 | 8.5* | -30.3 | 2.4 | 3.8 | 20.6 | 6.0
O=C(c1cc2ccccc2oc1=O)N1CCOCC1 | -12.3 | 7.7* | 12.3 | -5.3 | -0.5 | 101.5* | 33.9*
CC(C)N=c1scc(-c2cccs2)n1/N=C/c1ccc(O)c(O)c1O | 52.9 | 9.0* | -52.9 | -9.7 | 3.2 | 48.7* | 22.6*
Cc1ccc(C(=O)NCC(=O)OCC(=O)N(CC(C)C)c2c(N)n(Cc3ccccc3)c(=O)[nH]c2=O)cc1 | -20.7 | 0.0 | 20.7 | 13.5 | -2.0 | x | x
CCOC(=O)Cc1csc(NS(=O)(=O)c2ccc(NC(C)=O)cc2)n1 | -0.6 | 0.8 | 0.6 | -8.9 | x | x | x
Cc1ccc2nc(-c3ccc(NC(=O)COC(=O)c4cncc(Br)c4)cc3)sc2c1 | 14.2 | 8.4* | -14.2 | 17.8 | x | 107.2* | 28.6*
COC(=O)N1[C@H](C)C=C[C@]1(Cc1ccccc1)C(=O)NCCCNc1ncc(C(F)(F)F)cc1Cl | 5.9 | 7.8* | -5.9 | 34.7 | 6.4 | 23.4* | 11.2*
